Results as given in BindingDB's records for doi:10.1021/jm9900321 (Dupont Pharmaceuticals, 2000).

Experiments:
[1] = target: T1, Integrin alpha-IIb/beta-3 (Homo sapiens, UniProt P08514+P05106); test: Inhibition of platelet aggregation in human gel-purified platelets containing fibrinogen (GPP+Fg).
Summary of the method: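 Platelets are gel-filtered from human PRP on sepharose (2×10⁸ platelets/mL). They are assayed with 1 mM CaCl₂ and 1 mg/mL fibrinogen across a range of test-agent concentrations, and IC₅₀ is calculated from the inhibition curve.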

[2] = Inhibition of platelet aggregation in human platelet rich plasma (PRP)
[3] = target: T1, Integrin alpha-IIb/beta-3; test: Inhibition of platelet aggregation in human platelet rich plasma (PRP)
Summary of the method: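 Human PRP is obtained by centrifuging blood at 150g for 10 min; platelet-poor plasma serves as the 100% transmittance blank. PRP at 2×10⁸ platelets/mL is preincubated with test agent at several concentrations for 8 min. It is then stimulated with ADP (10 μM final), and aggregation is followed as light transmittance over time to derive IC₅₀.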

T1 sequence (P05106 27-788 limits assumed): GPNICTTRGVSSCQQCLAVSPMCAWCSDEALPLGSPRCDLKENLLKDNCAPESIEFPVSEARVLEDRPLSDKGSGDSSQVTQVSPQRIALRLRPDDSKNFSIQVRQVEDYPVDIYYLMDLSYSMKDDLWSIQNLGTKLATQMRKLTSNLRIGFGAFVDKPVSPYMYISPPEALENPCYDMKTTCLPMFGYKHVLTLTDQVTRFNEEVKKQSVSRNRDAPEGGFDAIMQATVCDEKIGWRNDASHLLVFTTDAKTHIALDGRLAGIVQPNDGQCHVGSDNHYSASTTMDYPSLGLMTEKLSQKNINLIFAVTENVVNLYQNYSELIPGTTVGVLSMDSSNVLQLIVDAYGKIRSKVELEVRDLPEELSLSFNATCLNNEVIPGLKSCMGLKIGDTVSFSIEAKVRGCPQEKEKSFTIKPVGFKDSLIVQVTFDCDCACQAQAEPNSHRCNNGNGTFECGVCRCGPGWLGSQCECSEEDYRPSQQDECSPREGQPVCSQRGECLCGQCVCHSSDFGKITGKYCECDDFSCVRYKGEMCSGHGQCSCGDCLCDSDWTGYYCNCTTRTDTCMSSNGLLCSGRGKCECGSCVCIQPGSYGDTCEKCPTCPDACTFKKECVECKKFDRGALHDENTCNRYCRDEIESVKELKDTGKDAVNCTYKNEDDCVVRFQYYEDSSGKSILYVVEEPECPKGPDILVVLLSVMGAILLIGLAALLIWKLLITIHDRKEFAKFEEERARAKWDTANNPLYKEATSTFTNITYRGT
T1 sequence (P08514 32-887 limits assumed): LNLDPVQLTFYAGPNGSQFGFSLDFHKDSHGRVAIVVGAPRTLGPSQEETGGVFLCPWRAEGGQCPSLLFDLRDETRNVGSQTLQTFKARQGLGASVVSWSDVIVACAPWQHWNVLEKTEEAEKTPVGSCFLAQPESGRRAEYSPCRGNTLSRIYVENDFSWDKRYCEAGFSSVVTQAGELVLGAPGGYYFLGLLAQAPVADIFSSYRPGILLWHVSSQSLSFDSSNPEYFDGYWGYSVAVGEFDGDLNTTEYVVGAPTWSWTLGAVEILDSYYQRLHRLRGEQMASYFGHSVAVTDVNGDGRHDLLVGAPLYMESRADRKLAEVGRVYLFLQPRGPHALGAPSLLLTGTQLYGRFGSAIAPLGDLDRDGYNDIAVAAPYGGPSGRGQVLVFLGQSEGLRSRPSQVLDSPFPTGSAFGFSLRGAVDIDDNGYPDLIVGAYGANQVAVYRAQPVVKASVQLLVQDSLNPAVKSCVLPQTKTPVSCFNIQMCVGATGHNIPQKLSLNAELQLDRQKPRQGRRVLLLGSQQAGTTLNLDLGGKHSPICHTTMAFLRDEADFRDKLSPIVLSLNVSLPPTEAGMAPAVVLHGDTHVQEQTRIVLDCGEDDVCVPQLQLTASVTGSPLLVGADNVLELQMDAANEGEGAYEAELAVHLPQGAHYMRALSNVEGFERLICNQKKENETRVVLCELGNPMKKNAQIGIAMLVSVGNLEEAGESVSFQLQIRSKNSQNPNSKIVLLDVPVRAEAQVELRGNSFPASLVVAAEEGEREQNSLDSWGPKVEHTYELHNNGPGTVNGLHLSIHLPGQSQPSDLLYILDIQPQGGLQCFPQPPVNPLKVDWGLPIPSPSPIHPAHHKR
T1 sequence (P08514 891-1039 limits assumed): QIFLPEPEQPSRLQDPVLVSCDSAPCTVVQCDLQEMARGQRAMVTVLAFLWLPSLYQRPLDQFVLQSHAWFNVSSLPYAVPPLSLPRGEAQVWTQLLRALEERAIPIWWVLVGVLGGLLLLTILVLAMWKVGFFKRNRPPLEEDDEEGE

Compound	IC50 [1]	IC50 [2]	IC50 [3]
Cc1cc(C)c(S(=O)(=O)N[C@@H](CNC(=O)C2=NOC(CCCc3cnc(N)[nH]3)C2)C(=O)O)c(C)c1 (stereo partly specified) [3-({5-[3-(2-Amino-1H-imidazol-4-yl)-propyl]-4,5-dihydro-isoxazole-3-carbonyl}-amino)-2-(2,4,6-trimethyl-benzenesulfonylamino)-propionic acid]	0.18 µM	0.28 µM	–
Cc1cc(-c2ccccc2)cc(C)c1S(=O)(=O)N[C@@H](CNC(=O)C1=NOC(CCCCNc2ccccn2)C1)C(=O)O (stereo partly specified) [2-(3,5-Dimethyl-biphenyl-4-sulfonylamino)-3-({5-[4-(pyridin-2-ylamino)-butyl]-4,5-dihydro-isoxazole-3-carbonyl}-amino)-propionic acid]	–	> 100 µM	–
O=C(NC[C@H](NS(=O)(=O)c1ccc(-c2ccccc2)cc1)C(=O)O)C1=NOC(CCCCNc2ncc[nH]2)C1 (stereo partly specified) [2-(Biphenyl-4-sulfonylamino)-3-({5-[4-(1H-imidazol-2-ylamino)-butyl]-4,5-dihydro-isoxazole-3-carbonyl}-amino)-propionic acid]	5 µM	43 µM	–
Cc1cc(-c2ccccc2)cc(C)c1S(=O)(=O)N[C@@H](CNC(=O)C1=NOC(CCCCNc2ncc[nH]2)C1)C(=O)O (stereo partly specified) [2-(3,5-Dimethyl-biphenyl-4-sulfonylamino)-3-({5-[4-(1H-imidazol-2-ylamino)-butyl]-4,5-dihydro-isoxazole-3-carbonyl}-amino)-propionic acid]	0.69 µM	3.1 µM	–
Cc1cccc(Cl)c1S(=O)(=O)N[C@@H](CNC(=O)C1=NOC(CCCCNc2ncc[nH]2)C1)C(=O)O (stereo partly specified) [2-(2-Chloro-6-methyl-benzenesulfonylamino)-3-({5-[4-(1H-imidazol-2-ylamino)-butyl]-4,5-dihydro-isoxazole-3-carbonyl}-amino)-propionic acid]	–	0.39 µM	–
O=C(NC[C@H](NS(=O)(=O)c1ccccc1)C(=O)O)C1=NOC(CCCCNc2ccccn2)C1 (stereo partly specified) [2-Benzenesulfonylamino-3-({5-[4-(pyridin-2-ylamino)-butyl]-4,5-dihydro-isoxazole-3-carbonyl}-amino)-propionic acid]	18 µM	30 µM	–
Cc1cc(C)c(S(=O)(=O)N[C@@H](CNC(=O)C2=NOC(CCCCNc3ncc[nH]3)C2)C(=O)O)c(C)c1 (stereo partly specified) [3-({5-[4-(1H-Imidazol-2-ylamino)-butyl]-4,5-dihydro-isoxazole-3-carbonyl}-amino)-2-(2,4,6-trimethyl-benzenesulfonylamino)-propionic acid]	–	0.85 µM	–
Cc1cc(C)c(S(=O)(=O)N[C@@H](CNC(=O)C2=NOC(CCCc3cccc(N)n3)C2)C(=O)O)c(C)c1 (stereo partly specified) [3-({5-[3-(6-Amino-pyridin-2-yl)-propyl]-4,5-dihydro-isoxazole-3-carbonyl}-amino)-2-(2,4,6-trimethyl-benzenesulfonylamino)-propionic acid]	–	78 µM	–
Cc1cc(C)c(S(=O)(=O)N[C@@H](CNC(=O)C2=NOC(CCCCNS(N)(=O)=O)C2)C(=O)O)c(C)c1 (stereo partly specified) [2-[2,4,6-trimethylphenylsulfonylamino]-3-[5-(4-aminosulfonylamino)butyl)isoxazolin-3-ylcarbonyl]amino-propionic acid]	> 100 µM	–	–
N=C(N)c1ccc(C2=NO[C@@H](CC(=O)NCCC(=O)O)C2)cc1	0.14 µM	0.24 µM	–
Cc1cc(C)c(S(=O)(=O)N[C@H](CNC(=O)C2=NOC(CCCCNc3ncc[nH]3)C2)C(=O)O)c(C)c1 (stereo partly specified)	28 µM	68 µM	–
O=C(NC[C@H](NS(=O)(=O)c1c(Cl)cccc1Cl)C(=O)O)C1=NOC(CCCCNc2ncc[nH]2)C1 (stereo partly specified) [2-(2,6-Dichloro-benzenesulfonylamino)-3-({5-[4-(1H-imidazol-2-ylamino)-butyl]-4,5-dihydro-isoxazole-3-carbonyl}-amino)-propionic acid]	0.19 µM	0.35 µM	–
Cc1cc(C)c(S(=O)(=O)N[C@@H](CNC(=O)C2=NOC(CCCC(=O)Nc3ncc[nH]3)C2)C(=O)O)c(C)c1 (stereo partly specified) [3-({5-[3-(1H-Imidazol-2-ylcarbamoyl)-propyl]-4,5-dihydro-isoxazole-3-carbonyl}-amino)-2-(2,4,6-trimethyl-benzenesulfonylamino)-propionic acid]	> 100 µM	–	–

Other lines, results leading:

IC50 [1]	IC50 [2]	IC50 [3]	Compound
–	0.16 µM	–	Cc1cc(C)c(S(=O)(=O)N[C@@H](CNC(=O)C2=NOC(CCCCNC(=N)N)C2)C(=O)O)c(C)c1 (stereo partly drawn) [3-{5-[4-amino(imino)methylaminobutyl]-4,5-dihydro-3-isoxazolylcarboxamido}-2-mesitylsulfonamido-(2S)-propanoic acid]
–	1.6 µM	–	O=C(NC[C@H](NS(=O)(=O)c1c(Cl)cc(-c2ccccc2)cc1Cl)C(=O)O)C1=NOC(CCCCNc2ncc[nH]2)C1 (stereo partly specified) [2-(3,5-Dichloro-biphenyl-4-sulfonylamino)-3-({5-[4-(1H-imidazol-2-ylamino)-butyl]-4,5-dihydro-isoxazole-3-carbonyl}-amino)-propionic acid]
6.5 µM	16 µM	–	Cc1cc(C)c(S(=O)(=O)N[C@@H](CNC(=O)C2=NOC(CCCCNc3ccccn3)C2)C(=O)O)c(C)c1 (stereo partly specified) [3-({5-[4-(Pyridin-2-ylamino)-butyl]-4,5-dihydro-isoxazole-3-carbonyl}-amino)-2-(2,4,6-trimethyl-benzenesulfonylamino)-propionic acid]
32 µM	120 µM	–	Cc1cc(C)c(S(=O)(=O)N[C@@H](CNC(=O)C2=NOC(CCNC(=O)Nc3ncc[nH]3)C2)C(=O)O)c(C)c1 (stereo partly specified) [3-[(5-{2-[3-(1H-Imidazol-2-yl)-ureido]-ethyl}-4,5-dihydro-isoxazole-3-carbonyl)-amino]-2-(2,4,6-trimethyl-benzenesulfonylamino)-propionic acid]
–	> 100 µM	–	O=C(NC[C@H](NS(=O)(=O)c1cccc2ccccc12)C(=O)O)C1=NOC(CCCCNc2ccccn2)C1 (stereo partly specified) [2-(Naphthalene-1-sulfonylamino)-3-({5-[4-(pyridin-2-ylamino)-butyl]-4,5-dihydro-isoxazole-3-carbonyl}-amino)-propionic acid]
6.5 µM	78 µM	–	Cc1cc(C)c(S(=O)(=O)N[C@@H](CNC(=O)C2=NOC(CCCCNc3nccc4ccccc34)C2)C(=O)O)c(C)c1 (stereo partly specified) [3-({5-[4-(Isoquinolin-1-ylamino)-butyl]-4,5-dihydro-isoxazole-3-carbonyl}-amino)-2-(2,4,6-trimethyl-benzenesulfonylamino)-propionic acid]
–	1.5 µM	–	Cc1noc(C)c1S(=O)(=O)N[C@@H](CNC(=O)C1=NOC(CCCCNc2ncc[nH]2)C1)C(=O)O (stereo partly specified) [2-(3,5-Dimethyl-isoxazole-4-sulfonylamino)-3-({5-[4-(1H-imidazol-2-ylamino)-butyl]-4,5-dihydro-isoxazole-3-carbonyl}-amino)-propionic acid]
47 µM	84 µM	–	N[C@@H](CNC(=O)C1=NOC(CCCCNc2ncc[nH]2)C1)C(=O)O (stereo partly specified) [2-Amino-3-({5-[4-(1H-imidazol-2-ylamino)-butyl]-4,5-dihydro-isoxazole-3-carbonyl}-amino)-propionic acid]
7.7 µM	11 µM	–	Cc1cc(C)c(S(=O)(=O)N[C@@H](CNC(=O)C2=NOC(CCCCNc3cc4ccccc4cn3)C2)C(=O)O)c(C)c1 (stereo partly specified) [3-({5-[4-(Isoquinolin-3-ylamino)-butyl]-4,5-dihydro-isoxazole-3-carbonyl}-amino)-2-(2,4,6-trimethyl-benzenesulfonylamino)-propionic acid]
0.6 µM	0.69 µM	–	Cc1cc(C)c(S(=O)(=O)N[C@@H](CNC(=O)C2=NOC(CCCCNC3=NCCN3)C2)C(=O)O)c(C)c1 (stereo partly specified) [3-({5-[4-(4,5-Dihydro-1H-imidazol-2-ylamino)-butyl]-4,5-dihydro-isoxazole-3-carbonyl}-amino)-2-(2,4,6-trimethyl-benzenesulfonylamino)-propionic acid]
–	> 100 µM	–	CC(C)c1ccc(S(=O)(=O)N[C@@H](CNC(=O)C2=NOC(CCCCNc3ccccn3)C2)C(=O)O)cc1 (stereo partly specified) [2-(4-Isopropyl-benzenesulfonylamino)-3-({5-[4-(pyridin-2-ylamino)-butyl]-4,5-dihydro-isoxazole-3-carbonyl}-amino)-propionic acid]
85 µM	–	> 100 µM	O=C(N[C@@H](CNC(=O)C1=NOC(CCCCNc2ccccn2)C1)C(=O)O)OCc1ccccc1 (stereo partly specified) [2-Benzyloxycarbonylamino-3-({5-[4-(pyridin-2-ylamino)-butyl]-4,5-dihydro-isoxazole-3-carbonyl}-amino)-propionic acid]
0.57 µM	7.8 µM	–	O=C(NC[C@H](NS(=O)(=O)c1cccc2ccccc12)C(=O)O)C1=NOC(CCCCNc2ncc[nH]2)C1 (stereo partly specified) [3-({5-[4-(1H-Imidazol-2-ylamino)-butyl]-4,5-dihydro-isoxazole-3-carbonyl}-amino)-2-(naphthalene-1-sulfonylamino)-propionic acid]
